According to ChEMBL document CHEMBL4334446, “Evaluating the effects of fluorine on biological properties and metabolic stability of some antitubulin 3-substituted 7-phenyl-pyrroloquinolinones” (Eur J Med Chem, 2019):
Activity calls are given as the source filed them. No cut-off for these calls is given here.

What was measured:
[1] = tested on: HeLa; experiment: Induction of apoptosis in human HeLa cells at 50 nM incubated for 24 to 48 hrs by annexin-V FITC and PI staining based flow cytometric analysis; format: functional, cell-based
Summary of the method: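 HeLa cells were treated 24 or 48 h, then harvested and double-stained with annexin-V-FITC and PI for flow cytometry. Populations were separated as live, early apoptotic, late apoptotic and necrotic. Mean ± SEM of three independent experiments.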

[2] = Selectivity ratio of GI50 for human PBL cells to GI50 for human Jurkat cells incubated for 72 hrs by MTT assay
Summary of the method: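 Leukemia cells (CEM, DND-41, Jurkat) were grown in RPMI-1640 at 8×10³ cells/well and left 18 h. Donor PBL were gradient-separated, held overnight in RPMI-1640/10% FBS, and non-adherent cells set at 5×10^5 cells/mL without PHA (resting). Both were exposed 72 h to graded concentrations, read by MTT. The ratio is PBL GI50 over leukemia GI50.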

[3] = tested on: HeLa; experiment: Induction of apoptosis in human HeLa cells assessed as increase in H2AX expression at 50 to 100 nM incubated upto 48 hrs by western blot analysis; format: functional, cell-based
Summary of the method: (§1)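 HeLa cells were exposed for set times, including 24 and 48 h, then washed in cold PBS and lysed on ice for 30 min. Lysates were cleared at 15000 × g at 4 °C. 10 µg protein was run by SDS-PAGE and transferred to PVDF. Blots were probed 2 h at room temperature with primary antibodies, then peroxidase secondary antibodies, and detected by ECL. Membranes were reprobed for actin as loading control.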

[4] = tested on: A2058; experiment: Induction of cell cycle arrest in human A2058 cells assessed as reduction in cell population at G1 phase at 50 to 100 nM incubated for 24 hrs by PI staining based flow cytometric analysis; format: functional
Summary of the method: (§2)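 A375 and A2058 melanoma cells were treated 24 h. Cells were fixed in ice-cold 70% ethanol, then given lysis buffer with RNase A and 0.1% Triton X-100 and stained with PI. Phase distribution came from flow cytometric DNA histograms. Mean ± SEM of two independent experiments.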

[5] = tested on: B16-BL6; experiment: Growth inhibition of mouse B16-BL6 cells incubated for 72 hrs by MTT assay; format: functional; details: B16-BL6, 72 h
[6] = tested on: A-375; experiment: Induction of cell cycle arrest in human A375 cells assessed as reduction in cell population at G1 phase at 50 to 100 nM incubated for 24 hrs by PI staining based flow cytometric analysis; format: functional; summary of the method: as §2
[7] = tested on: HeLa; experiment: Induction of cell cycle arrest in human HeLa cells assessed as accumulation at M phase by measuring p-histone H3 level at 50 to 100 nM incubated for 24 hrs by PI staining based flow cytometric analysis; format: functional
[8] = tested on: A-375; experiment: Growth inhibition of human A375 cells incubated for 72 hrs by MTT assay; format: functional; details: A-375, 72 h
[9] = tested on: HeLa; experiment: Cell cycle arrest in human HeLa cells assessed as disappearance in cdc25c protein expression at 50 to 100 nM incubated for 48 hrs by western blot analysis; format: functional, cell-based; summary of the method: as §1
[10] = tested on: HeLa; experiment: Cell cycle arrest in human HeLa cells assessed as decrease in cdc25c protein expression level at 50 to 100 nM incubated for 24 hrs by western blot analysis; format: functional, cell-based; summary of the method: as §1
[11] = tested on: HeLa; experiment: Induction of apoptosis in human HeLa cells assessed as decrease in Mcl1 protein expression at 50 to 100 nM incubated upto 48 hrs by western blot analysis; format: functional, cell-based; details: 10 to 100 nM, in the assay text read “10 to 100 nM” for “50 to 100 nM”; summary of the method: as §1
[12] = Growth inhibition of human DND41 cells incubated for 72 hrs by MTT assay; format: functional; details: DND41, 72 h
Summary of the method: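 Leukemia lines were grown in RPMI-1640; the CEM^Vbl-100 medium also contained 100 ng/mL vinblastine. Cells were seeded at 8 × 10³ per well and left 18 h at 37 °C, 5% CO2. Medium was then replaced with fresh medium holding graded compound concentrations (DMSO stocks), in triplicate, for 72 h. Viability was read by MTT, and GI50 = concentration inhibiting proliferation 50%.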

[13] = Selectivity ratio of GI50 for PHA-stimulated human PBL cells to GI50 for human CEM cells incubated for 72 hrs by MTT assay
Summary of the method: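 Leukemia cells (CEM, DND-41, Jurkat) were grown in RPMI-1640 at 8×10³ cells/well and left 18 h. Donor PBL were gradient-separated, held overnight, and non-adherent cells set at 5×10^5 cells/mL with 2.5 µg/mL PHA. Both were exposed 72 h at 37 °C to graded compound concentrations, read by MTT. The ratio is PBL GI50 over leukemia GI50.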

[14] = tested on: HeLa; experiment: Cell cycle arrest in human HeLa cells assessed as proportion of mitotic cells at 100 nM incubated for 24 hrs by PI staining based flow cytometry (reference value: 1.5%); format: functional
[15] = tested on: HeLa; experiment: Cell cycle arrest in human HeLa cells assessed as decrease in phosphorylated form of cdc2 kinase at 50 to 100 nM incubated for 48 hrs by western blot analysis; format: functional, cell-based; summary of the method: as §1
[16] = tested on: MDA-MB-231; experiment: Growth inhibition of human MDA-MB-231 cells incubated for 72 hrs by MTT assay; format: functional; details: MDA-MB-231, 72 h
[17] = Metabolic stability in human liver microsomes assessed as retention time of the parent compound at 10 uM incubated for 60 mins in presence of NADPH by HPLC analysis; format: ADME, Microsome; details: 1 h
Summary of the method: (§3)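 Compound (10 µM) was incubated with pooled mixed-gender HLMs (0.5 mg protein/mL), 1 mM NADPH and 0.1 M KH2PO4 pH 7.4 for 60 min at 37 °C, aerobic. The reaction was started with microsomes and stopped with ice-cold acetonitrile; controls lacked NADPH. The supernatant went to C8 HPLC with fluorescence detection (ex 344, em 493 nm). Collected peaks were analyzed by ESI+ mass spectrometry.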

[18] = Metabolic stability in NADPH-supplemented human liver microsomes assessed as parent compound remaining at 37 degC incubated for 30 mins; format: ADME, Microsome; details: read-out: Stability
Summary of the method: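 Compound (10 µM) was incubated at 37 °C with 0.5 mg/mL pooled HLMs and 1 mM NADPH in 0.1 M KH2PO4 pH 7.4, sampled at 0, 2, 5, 15 and 30 min. Controls without NADPH, or buffer only, ran 0 and 30 min. Parent was quantified by HPLC-fluorescence as % of the 0 min level, n = 3. t1/2 = 0.693/k, with k from regression of ln % remaining versus time.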

[19] = Metabolic stability in human liver microsomes assessed as retention time of 7-phenyl-3H-pyrrolo[3,2-f]quinolin-9(6H)-one metabolite at 10 uM incubated for 60 mins in presence of NADPH by HPLC analysis; format: ADME, Microsome; details: 1 h; summary of the method: as §3
[20] = Drug metabolism in human liver microsomes at 10 uM incubated for 60 mins in presence of NADPH by HPLC analysis; format: ADME, Microsome; details: 1 h
Summary of the method: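 Compound (10 µM) was incubated 0 or 60 min at 37 °C with pooled HLMs (1 mg/mL), with or without 1 mM NADPH, or in buffer only (0.1 M KH2PO4 pH 7.4). Reactions were stopped with ice-cold acetonitrile. Remaining parent was measured by HPLC-fluorescence relative to 0 min; mean ± SD, n = 3.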

[21] = Metabolic stability in human liver microsomes assessed as 7-phenyl-3H-pyrrolo[3,2-f]quinolin-9(6H)-one metabolite formation at 10 uM incubated for 60 mins in presence of NADPH by ESI-MS analysis; format: ADME, Microsome; details: 1 h; summary of the method: as §3

**Q.** Which results are given for `CCn1ccc2c3c(=O)cc(-c4ccccc4F)[nH]c3ccc21`?
**A.** Activity [1]: Active; RatioGI50 [2]: 10000 - 30000; Activity [3]: Active; Activity [4]: Active; GI50 [5]: 10 nM; Activity [6]: Active; Activity [7]: Active; GI50 [8]: 15.5 nM; inhibition [9]: Active; inhibition [10]: Active; Activity [11]: Active; GI50 [12]: 0.26 nM; RatioGI50 [13]: 10000 - 30000; Activity [14]: 44%; inhibition [15]: Active; GI50 [16]: 164 nM

**Q.** Which RatioGI50 [2] does the source give for `CCn1ccc2c3c(=O)cc(-c4ccccc4)[nH]c3ccc21` here?
**A.** 10000 - 30000

**Q.** And the Retention_time [17]?
**A.** 12.9 min

**Q.** What about the remaining at 0.5 h [18] of the same compound?
**A.** < 70%

**Q.** And the Retention_time [19]?
**A.** 11.2 min

**Q.** What about the Drug metabolism [20] of the same compound?
**A.** Metabolite_Detected

**Q.** What about the RatioGI50 [13] of the same compound?
**A.** 10000 - 30000

**Q.** And the Drug metabolism [21]?
**A.** Metabolite_Detected
